Data taken from ChEMBL document CHEMBL4382268, “Glycyrrhetinic acid derivatives containing aminophosphonate ester species as multidrug resistance reversers that block the NF-κB pathway and cell proliferation” (Bioorg Med Chem Lett, 2018).

Tests used:
[1] = Inhibition of TNF-alpha induced NF-kappaB activation in human A549 cells after 7 hrs by Bright-Glo luciferase reporter gene assay; type: cell-based; settings: Homo sapiens, A549, 7 h; read-out: IC50
Procedure, shortened: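 A549 cells transiently cotransfected with an NF-κB-Luc reporter and stimulated with TNF-α. Luciferase read-out of inhibition gives IC50, the mean of at least three independent experiments each with triplicates.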

HepG2 = experiment: Antiproliferative activity against human HepG2 cells after 48 hrs by MTT assay; type: functional, cell-based; settings: HepG2, 48 h
Procedure, shortened: (§1)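 MTT read-out of antiproliferative activity across cancer lines HepG-2, NCI-H460, MGC-803, A549 and MG-63 and normal liver line HL-7702. IC50 given as mean ± S.D. of three separate experiments, each run in triplicate.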

A549 [2] = experiment: Antiproliferative activity against human A549 cells after 48 hrs by MTT assay; type: functional, cell-based; settings: A549, 48 h; procedure, shortened: as §1
Homo sapiens = species: Homo sapiens; experiment: Inhibition of TNF-alpha induced activation of NF-kappaB (unknown origin) assessed as reduction in DNA binding ability at 5 to 20 uM by cell based ELISA relative to TNF-alpha alone
Procedure, shortened: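 ELISA-type DNA-binding assay of NF-κB in TNF-α-stimulated A549 cells treated at 5, 10 and 20 µM. Compared against untreated and TNF-α-only controls. Mean ± SD, p < 0.05, three runs.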

[3] = Growth inhibition of cisplatin-resistant human SKOV3/DDP cells after 48 hrs by MTT assay; type: functional; settings: SK-OV-3, 48 h
Procedure, shortened: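 MTT growth inhibition in the paired ovarian lines, cisplatin-sensitive SK-OV-3 and cisplatin-resistant SK-OV-3/CDDP. IC50 given as mean ± S.D. of three separate experiments, each in triplicate.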

A549 [4] = experiment: Induction of apoptosis in human A549 cells after 24 hrs by annexin V-FITC/propidium iodide staining-based flow cytometry analysis; type: functional, cell-based
Procedure, shortened: (§2)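 A549 cells treated at 5, 10 and 20 µM for 24 h, then harvested and stained with Annexin V-FITC and PI. Flow cytometry quadrants: Q1 necrotic, Q2 late apoptotic/necrotic, Q3 early apoptotic, Q4 living. Performed three times.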

A549 [5] = experiment: Induction of apoptosis in human A549 cells assessed as late apoptotic cells at 10 uM after 24 hrs by annexin V-FITC/propidium iodide staining-based flow cytometry analysis (reference value: 2.20%); type: functional; procedure, shortened: as §2
A549 [6] = experiment: Induction of apoptosis in human A549 cells assessed as necrotic apoptotic cells at 10 uM after 24 hrs by annexin V-FITC/propidium iodide staining-based flow cytometry analysis (reference value: 0.520%); type: functional; procedure, shortened: as §2
A549 [7] = experiment: Induction of apoptosis in human A549 cells assessed as necrotic apoptotic cells at 20 uM after 24 hrs by annexin V-FITC/propidium iodide staining-based flow cytometry analysis (reference value: 0.520%); type: functional; procedure, shortened: as §2
A549 [8] = experiment: Induction of apoptosis in human A549 cells assessed as viable cells at 20 uM after 24 hrs by annexin V-FITC/propidium iodide staining-based flow cytometry analysis (reference value: 96.0%); type: functional; settings: A549, 24 h, read-out: Activity; procedure, shortened: as §2
A549 [9] = experiment: Cell cycle arrest in human A549 cells assessed as accumulation at S phase at 5 uM after 24 hrs by propidium iodide staining based flow cytometry (reference value: 38.76%); type: functional

CCOP(=O)(OCC)C(Nc1ccc(CC(=O)NCCCCNC(=O)[C@@]2(C)CC[C@]3(C)CC[C@]4(C)C(=CC(=O)[C@@H]5[C@@]6(C)CC[C@H](OC(C)=O)C(C)(C)[C@@H]6CC[C@]54C)[C@@H]3C2)cc1)c1ccc(F)cc1 (stereo partly specified)
IC50 [1]: 0.97 µM | IC50 (HepG2): 9.11 µM | IC50 (A549 [2]): 6.25 µM | fold change (FC) (Homo sapiens): 2.3 | IC50 [3]: 8.94 µM | Activity (A549 [4]): Dose-dependent effect | Activity (A549 [5]): 22.6% | Activity (A549 [6]): 0.386% | Activity (A549 [7]): 0.509% | viability at 20 µM (A549 [8]): 40.3% | Activity (A549 [9]): 40.09%
